This is an account of results in PubChem BioAssay.

Test [1] can be described thus: HUVEC growth inhibition – cell-based, human, primary screen (AID 575;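 active means viability at or below 30% in both replicate assays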;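 further: 100% = median of untreated cell wells with 0.1% DMSO on each plate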). The following applies: HUVEC proliferation, CellTiter-Glo luminescence, 72 h; at 10 µM; stronger effect = lower value. The procedure, abridged:
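Timing: 72 h treatment at 37 °C; material: HUVEC primary cells; technique: CellTiter-Glo luminescence measuring cellular ATP; controls: vehicle and MePR control wells; measure: percent of median DMSO-control luminescence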

Test [2] in a line: H69AR cell proliferation blockers – human, duplicate replicates, primary screen (AID 580).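 Further: 100% = mean luminescence of untreated wells and 0% = no signal.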 The following applies: H69AR lung tumor cells viability, ATP luminescence, 72 h; at 10 µM; stronger effect = lower value.
The nature of test [3]: MRP1 drug-resistance reversers in H69AR cells – cell-based, doxorubicin co-treatment, pilot screen (AID 601;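 active means viability loss from added drug above about 55%, and viability with drug at most 40%, in both replicates, limit read from the data, passing the limit was not always enough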). The following applies: CellTiter-Glo, 72 h, at 10 µM; for differential viability (reversal): stronger effect = higher value.
Test [4] can be described thus: yeast transport mutant growth inhibition pilot in 384-well plates, post-Golgi transport modulator project (AID 636; in the data active means inhibition above about 31%). The following applies: absorbance 615 nm, about 18 h, stronger effect = higher value.
Test [5] in a line: growth suppression of yeast trafficking mutant, preliminary HTS, modulators of trafficking downstream of Golgi apparatus project, 1536-format plate, OD 615 nm (AID 637; in the data active means inhibition above about 30%). The following applies: yeast transport mutant growth, absorbance 615 nm, 18 h; stronger effect = higher value.
The mark [6] stands for this setting: H69AR cells + 2 uM doxorubicin, measured here: viability with 2 uM doxorubicin, stronger effect = lower value.
[7] abbreviates: H69AR cells, compound alone cytotoxicity.

Structures are written as SMILES. Active and inactive are the calls of the source.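 How the source made its calls, unless noted: active means viability at or under a set limit in both replicates, limit being median viability minus 3 SD (cut at about 48% in these data, passing the limit was not always enough); inconclusive means at or under the limit in just one replicate; inactive means at or above the limit in both replicates.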

Regarding `COc1cccc(NC(=O)C2CCN(c3ncccn3)CC2)c1`, the viability was 90% (inactive) in test [1], 94% (inactive) in test [2], 96.6% in test [3] (setting [6]) and 94% in test [3] (setting [7]). Moreover, the differential viability (reversal) in test [3] (H69AR cells + 2 uM doxorubicin) was -2.54% (inactive). In addition, the figures for the inhibition in test [4] and in test [5] were -6.4% (inactive) and -12.5% (inactive), respectively.
As for `COc1ccc(C(=O)COC(=O)CCn2nnc(-c3cccs3)n2)cc1`, the viability in test [1] was 110% (inactive); in test [2] it was 102% (inactive); in test [3] (setting [6]), 93.4%; in test [3] (setting [7]) it was 102%. In addition, in test [3] (H69AR cells + 2 uM doxorubicin), the differential viability (reversal) is 9.01% (inactive). Besides, the values for the inhibition in test [4] and in test [5] were -0.27% (inactive) and -6.35% (inactive), respectively.
Regarding `CC(=O)N1CCN(S(=O)(=O)c2ccc(S(=O)(=O)NC3CC3)cc2)CC1`, the viability in test [1] was 112% (inactive); in test [2], 92.3% (inactive); in test [3] (setting [6]), 87.3%; in test [3] (setting [7]), 92.3%. Also, in test [3] (H69AR cells + 2 uM doxorubicin), the differential viability (reversal) is 5.03% (inactive). For the same compound, the inhibition in test [4] was -6.8% (inactive); in test [5] it was 2.86% (inactive).
For `CC1(C)CC(=O)C=C(NCCN2CCN(C(=O)Nc3ccccc3)CC2)C1`, the viability in test [1] was 103% (inactive); in test [2], 96.4% (inactive); in test [3] (setting [6]), 89.8%; in test [3] (setting [7]), 96.4%. For the same compound, in test [3] (H69AR cells + 2 uM doxorubicin), the differential viability (reversal) was 6.64% (inactive). Besides, the inhibition in test [4] is -5.07% (inactive); in test [5], 3.97% (inactive).
Turning to `O=C(Nc1cc(C(F)(F)F)ccc1Cl)C1CCN(c2nnc(-n3cccc3)s2)CC1`, the viability is 80.2% (inactive) in test [1], 70.9% (inactive) in test [2], 63.3% in test [3] (setting [6]) and 70.9% in test [3] (setting [7]). Also, the differential viability (reversal) in test [3] (H69AR cells + 2 uM doxorubicin) was 7.64% (inactive). For the same compound, the inhibition in test [4] was -6% (inactive); in test [5] it was 2.22% (inactive).
Regarding `COc1cccc(-c2noc(CCC(=O)NC3CCCCC3)n2)c1`, the viability was 91.5% (inactive) in test [1], 97.6% (inactive) in test [2], 97.3% in test [3] (setting [6]) and 97.6% in test [3] (setting [7]). For the same compound, the differential viability (reversal) in test [3] (H69AR cells + 2 uM doxorubicin) was 0.295% (inactive). In addition, the inhibition in test [4] was -2.63% (inactive); in test [5], -5.4% (inactive).
In the case of `CN(C)S(=O)(=O)Nc1ccccc1C(N)=O`, the viability in test [1] is 90.8% (inactive); in test [2] it was 98.4% (inactive); in test [3] (setting [6]), 84.6%; in test [3] (setting [7]) it was 98.4%. Also, the differential viability (reversal) in test [3] (H69AR cells + 2 uM doxorubicin) was 13.8% (inactive). The figures for the inhibition in test [4] and in test [5] were -6% (inactive) and 0.63% (inactive), respectively.
Turning to `Oc1ccc(-c2onc(C(F)(F)F)c2-c2cscn2)c(O)c1`, the viability was 108% (inactive) in test [1], 103% (inactive) in test [2], 97.3% in test [3] (setting [6]) and 103% in test [3] (setting [7]). Besides, the differential viability (reversal) in test [3] (H69AR cells + 2 uM doxorubicin) was 5.71% (inactive). The inhibition in test [4] is -2.99% (inactive); in test [5], 4.92% (inactive).
As to `C=Cn1c(N2CCOCC2)nc2c1c(=O)[nH]c(=O)n2C`, the viability in test [1] is 98.8% (inactive); in test [2] it was 97.1% (inactive); in test [3] (setting [6]) it was 88.8%; in test [3] (setting [7]), 97.1%. For the same compound, the differential viability (reversal) in test [3] (H69AR cells + 2 uM doxorubicin) is 8.31% (inactive). The figures for the inhibition in test [4] and in test [5] were -4.8% (inactive) and 1.59% (inactive), respectively.
`COc1cccc(-c2csc3nc[nH]c(=O)c23)c1`: the viability in test [1] is 92.6% (inactive); in test [2], 86.7% (inactive); in test [3] (setting [6]) it was 70%; in test [3] (setting [7]), 86.7%. The differential viability (reversal) in test [3] (H69AR cells + 2 uM doxorubicin) is 16.7% (inactive). The inhibition in test [4] was -5.73% (inactive); in test [5], 5.71% (inactive).
`CC1(c2ccc(OC(F)F)cc2)NC(=O)N(CC(=O)Nc2ccc3c(c2)OCO3)C1=O` (stereo not given): the viability is 81.6% (inactive) in test [1], 91.7% (inactive) in test [2], 94.7% in test [3] (setting [6]) and 91.7% in test [3] (setting [7]). Further, the differential viability (reversal) in test [3] (H69AR cells + 2 uM doxorubicin) was -2.95% (inactive). The inhibition in test [4] is -5.71% (inactive); in test [5], -3.65% (inactive).
Take `CN1CCN(S(=O)(=O)c2ccc(NC(=O)c3ccc(F)cc3)cc2)CC1`: the viability was 94.2% (inactive) in test [1], 96.8% (inactive) in test [2], 88.9% in test [3] (setting [6]) and 96.8% in test [3] (setting [7]). For the same compound, in test [3] (H69AR cells + 2 uM doxorubicin), the differential viability (reversal) was 7.89% (inactive). Moreover, the inhibition is -4% (inactive) in test [4] and -5.08% (inactive) in test [5].
For the compound `CN(c1cccc(NS(=O)(=O)c2cccs2)c1)S(C)(=O)=O`, the viability was 95.5% (inactive) in test [1], 86.8% (inactive) in test [2], 84.7% in test [3] (setting [6]) and 86.8% in test [3] (setting [7]). Besides, the differential viability (reversal) in test [3] (H69AR cells + 2 uM doxorubicin) was 2.12% (inactive). For the same compound, the figures for the inhibition in test [4] and in test [5] were -0.13% (inactive) and 18.1% (inactive), respectively.
`COc1ccc(CCNS(=O)(=O)c2ccc(C(=O)NCc3ccco3)cc2)cc1OC`: the viability is 83.4% (inactive) in test [1], 80.9% (inactive) in test [2], 85.6% in test [3] (setting [6]) and 80.9% in test [3] (setting [7]). Further, in test [3] (H69AR cells + 2 uM doxorubicin), the differential viability (reversal) is -4.64% (inactive). The inhibition in test [4] was 1.3% (inactive); in test [5], 10.9% (inactive).
As to `O=c1oc2ccccc2c(O)c1CN1CCCCC1`, the viability in test [1] is 96.3% (inactive); in test [2], 99.9% (inactive); in test [3] (setting [6]), 83.8%; in test [3] (setting [7]) it was 99.9%. Moreover, the differential viability (reversal) in test [3] (H69AR cells + 2 uM doxorubicin) was 16.1% (inactive). Besides, the values for the inhibition in test [4] and in test [5] were -6% (inactive) and 2.22% (inactive), respectively.
As for `O=c1cc(CSc2nnnn2-c2ccccc2)nc2scc(-c3ccccc3)n12`, the viability in test [1] is 92% (inactive); in test [2] it was 101% (inactive); in test [3] (setting [6]), 93.9%; in test [3] (setting [7]), 101%. The differential viability (reversal) in test [3] (H69AR cells + 2 uM doxorubicin) is 6.61% (inactive). In addition, the inhibition in test [4] is 0.13% (inactive); in test [5], -7.62% (inactive).
In the case of `O=C(c1ccco1)N1CCN(C(=O)c2ccc(Cn3cc(Br)cn3)o2)CC1`, the viability in test [1] is 91% (inactive); in test [2], 79.7% (inactive); in test [3] (setting [6]), 92.4%; in test [3] (setting [7]), 79.7%. Also, the differential viability (reversal) in test [3] (H69AR cells + 2 uM doxorubicin) was -12.7% (inactive). In addition, the inhibition was -2.11% (inactive) in test [4] and 2.86% (inactive) in test [5].
For `Cc1ccc(NCc2nnc(SCC(=O)NCc3ccco3)n2CC2CCCO2)cc1Cl` (stereo not given), the viability in test [1] is 85.6% (inactive); in test [2], 88.5% (inactive); in test [3] (setting [6]), 95.8%; in test [3] (setting [7]) it was 88.5%. Further, the differential viability (reversal) in test [3] (H69AR cells + 2 uM doxorubicin) is -7.28% (inactive). Moreover, the values for the inhibition in test [4] and in test [5] were 5% (inactive) and -3.17% (inactive), respectively.
On to `O=C(NCCN1CCCC1)C1COc2ccccc2O1` (stereo not given), for which the viability in test [1] is 105% (inactive); in test [2], 95.7% (inactive); in test [3] (setting [6]) it was 93.9%; in test [3] (setting [7]), 95.7%. Further, the differential viability (reversal) in test [3] (H69AR cells + 2 uM doxorubicin) is 1.77% (inactive). The figures for the inhibition in test [4] and in test [5] were -7.14% (inactive) and -3.02% (inactive), respectively.
With `COC(=O)CN1C(=O)C2(C(C#N)=C(N)Oc3c2c(C)nn3-c2ccccc2)c2ccccc21` (stereo not given), the viability in test [1] was 69.8% (inactive); in test [2], 67.8% (inactive); in test [3] (setting [6]), 73.3%; in test [3] (setting [7]), 67.8%. For the same compound, the differential viability (reversal) in test [3] (H69AR cells + 2 uM doxorubicin) was -5.54% (inactive). Also, the inhibition was -6.32% (inactive) in test [4] and -1.43% (inactive) in test [5].

As a reminder, the viability is a read-out of living cells in per cent, often relative to untreated cells. The term inhibition denotes the drop in the measured response relative to a control, in per cent.
